Results taken from ChEMBL document CHEMBL4251703, “Linker Variation and Structure-Activity Relationship Analyses of Carboxylic Acid-based Small Molecule STAT3 Inhibitors” (ACS Med Chem Lett, 2018).
Converted amounts (≈) assume the structure as drawn. Values belong to the compound of their own block, whether it stands above or below them. The source made the active and inactive calls. The calls are words filed in the database; no cut-off is given here.

Columns and labels:
[1] = molecular target: Signal transducer and activator of transcription 3 (Homo sapiens) (UniProt P40763); assay: Inhibition of STAT3 in human UACC-903 cells assessed as reduction in p-STAT3(Y705) level at 10 to 20 uM after 1 to 3 hrs by immunoblot analysis; assay type: cell-based
Chain of Signal transducer and activator of transcription 3 (Homo sapiens) (P40763 whole entry): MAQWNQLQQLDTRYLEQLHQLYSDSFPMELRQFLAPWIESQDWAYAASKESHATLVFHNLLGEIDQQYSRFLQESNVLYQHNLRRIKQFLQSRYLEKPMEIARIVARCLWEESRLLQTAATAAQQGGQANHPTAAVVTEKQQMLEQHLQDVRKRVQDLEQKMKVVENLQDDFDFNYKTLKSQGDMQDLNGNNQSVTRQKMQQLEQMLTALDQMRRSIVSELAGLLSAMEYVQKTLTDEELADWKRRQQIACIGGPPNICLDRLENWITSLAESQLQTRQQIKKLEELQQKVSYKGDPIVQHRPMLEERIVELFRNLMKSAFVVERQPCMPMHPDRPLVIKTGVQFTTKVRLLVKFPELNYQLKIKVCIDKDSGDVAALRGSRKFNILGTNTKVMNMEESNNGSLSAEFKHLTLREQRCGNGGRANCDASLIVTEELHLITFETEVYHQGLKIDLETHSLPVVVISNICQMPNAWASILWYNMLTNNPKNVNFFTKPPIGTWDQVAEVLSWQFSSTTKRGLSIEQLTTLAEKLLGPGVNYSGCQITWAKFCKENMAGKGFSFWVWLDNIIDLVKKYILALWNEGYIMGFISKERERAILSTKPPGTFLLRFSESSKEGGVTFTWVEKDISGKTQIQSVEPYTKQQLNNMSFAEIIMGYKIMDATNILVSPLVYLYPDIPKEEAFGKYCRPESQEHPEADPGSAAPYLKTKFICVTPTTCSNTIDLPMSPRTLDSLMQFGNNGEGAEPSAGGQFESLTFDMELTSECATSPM

[2] = molecular target: Signal transducer and activator of transcription 3 (Homo sapiens) (UniProt P40763); assay: Inhibition of STAT3 in human C8161 cells assessed as reduction in p-STAT3(Y705) level at 10 to 20 uM after 1 to 3 hrs by immunoblot analysis; assay type: cell-based
[3] = molecular target: Signal transducer and activator of transcription 3 (Homo sapiens) (UniProt P40763); assay: Inhibition of STAT3 in human MDA-MB-468 cells assessed as reduction in p-STAT3(Y705) level at 5 uM after 1 to 24 hrs by immunoblot analysis; assay type: cell-based
[4] = molecular target: Signal transducer and activator of transcription 3 (Homo sapiens) (UniProt P40763); assay: Inhibition of STAT3 DNA binding activity in human MDA-MB-231 nuclear extract at 10 uM after 3 hrs by electrophoretic mobility shift assay
Summary of the method: (§1)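 MDA-MB-231 breast cancer cells were exposed to 10 μM compound for 1, 3 or 24 h. Nuclear extracts of equal total protein were then assayed for STAT3 DNA-binding by EMSA.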

[5] = molecular target: Signal transducer and activator of transcription 3 (Mus musculus) (UniProt P42227); assay: (§2) Inhibition of STAT3 DNA binding activity in mouse NIH/3T3 nuclear extract preincubated for 30 mins followed by [32P]hSIE addition measured after 30 mins by electrophoretic mobility shift assay
Chain of Signal transducer and activator of transcription 3 (Mus musculus) (P42227 whole entry): as the sequence (P40763 whole entry) above, with E760D counted along it
Summary of the method: (§3)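 STAT3 DNA-binding was measured by EMSA using nuclear extracts of equal total protein from v-Src-transformed fibroblasts containing activated STAT3. Extracts were preincubated for 30 min with 0–100 μM compound, then incubated with radiolabeled hSIE probe.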

[6] = molecular target: Signal transducer and activator of transcription 3 (Homo sapiens) (UniProt P40763); assay: Inhibition of STAT3 DNA binding activity in human MDA-MB-231 nuclear extract at 10 uM after 1 hr by electrophoretic mobility shift assay; summary of the method: as §1
[7] = molecular target: Signal transducer and activator of transcription 3 (Homo sapiens) (UniProt P40763); assay: Inhibition of STAT3 in human MDA-MB-231 cells assessed as reduction in p-STAT3(Y705) level at 5 uM after 1 to 24 hrs by immunoblot analysis; assay type: cell-based
[8] = molecular target: Signal transducer and activator of transcription 3 (Homo sapiens) (UniProt P40763); assay: Inhibition of STAT3 in human 1205 Lu cells assessed as reduction in p-STAT3(Y705) level at 10 to 20 uM after 1 to 3 hrs by immunoblot analysis; assay type: cell-based
[9] = molecular target: Signal transducer and activator of transcription 3 (Homo sapiens) (UniProt P40763); assay: Inhibition of STAT3 DNA binding activity in human MDA-MB-231 nuclear extract at 10 uM after 24 hrs by electrophoretic mobility shift assay; summary of the method: as §1
Homo sapiens [10] = species on record: Homo sapiens; assay: Cytotoxicity against human C8161 cells harboring active STAT3 assessed as decrease in cell viability up to 20 uM after 48 hrs by MTT assay; assay type: functional, cell-based
Homo sapiens [11] = species on record: Homo sapiens; assay: Cytotoxicity against human 1205 Lu cells harboring active STAT3 assessed as decrease in cell viability up to 20 uM after 48 hrs by MTT assay; assay type: functional, cell-based
Homo sapiens [12] = species on record: Homo sapiens; assay: Cytotoxicity against human C81-61 cells harboring active STAT3 assessed as decrease in cell viability up to 20 uM after 48 hrs by MTT assay; assay type: functional, cell-based
[13] = molecular target: Signal transducer and activator of transcription 3 (Homo sapiens) (UniProt P40763); assay: Inhibition of STAT3 DNA binding activity in human MDA-MB-468 nuclear extract at 5 uM after 3 to 24 hrs by electrophoretic mobility shift assay
Summary of the method: (§4)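 MDA-MB-468 cells received 5 μM compound for 3 or 24 h. STAT3 DNA-binding in nuclear extracts of equal total protein was then analysed by EMSA.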

MDA-MB-231 [14] = assay: Cytotoxicity against human MDA-MB-231 cells harboring active STAT3 assessed as decrease in cell viability up to 10 uM after 72 hrs by CyQuant dye based assay; assay type: functional
Summary of the method: (§5)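 Cells were grown in 96-well format and treated once with 0–10 μM compound for 72 h. Viable cells were quantified by CyQuant proliferation assay and plotted as % viability against concentration. Data are mean ± SD of three independent determinations.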

MDA-MB-231 [15] = assay: Cytotoxicity against human MDA-MB-231 cells harboring active STAT3 assessed as decrease in cell viability up to 5 uM after 72 hrs by trypan blue exclusion based phase-contrast microscopy; assay type: functional
MCF7 = assay: Cytotoxicity against human MCF7 cells assessed as decrease in cell viability up to 10 uM after 72 hrs by CyQuant dye based assay; assay type: functional; summary of the method: as §5
MDA-MB-468 = assay: Cytotoxicity against human MDA-MB-468 cells harboring active STAT3 assessed as decrease in cell viability up to 10 uM after 72 hrs by CyQuant dye based assay; assay type: functional; summary of the method: as §5
[16] = Half life in human liver microsomes; assay type: ADME, microsome
[17] = Solubility of the compound in PBS at pH 7.4; assay type: physicochemical
Summary of the method: (§6)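 Aqueous solubility was determined in pH 7.4 PBS and in pH 6.8 buffered simulated intestinal fluid, reported in μg/mL.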

[18] = Solubility of the compound in simulated intestinal fluid at pH 6.8; assay type: physicochemical; summary of the method: as §6
[19] = Half life in mouse liver microsomes; assay type: ADME, microsome
[20] = Apparent permeability of the compound from apical to basolateral side in human Caco2 cells; assay type: ADME, cell-based; conditions: Caco-2
[21] = molecular target: Proto-oncogene tyrosine-protein kinase Src (Homo sapiens) (UniProt P12931); assay: Inhibition of SRC phosphorylation in human MDA-MB-231 cells at 5 uM after 24 hrs by immunoblot analysis; assay type: cell-based
Chain of Proto-oncogene tyrosine-protein kinase Src (Homo sapiens) (P12931 2-536 limits assumed): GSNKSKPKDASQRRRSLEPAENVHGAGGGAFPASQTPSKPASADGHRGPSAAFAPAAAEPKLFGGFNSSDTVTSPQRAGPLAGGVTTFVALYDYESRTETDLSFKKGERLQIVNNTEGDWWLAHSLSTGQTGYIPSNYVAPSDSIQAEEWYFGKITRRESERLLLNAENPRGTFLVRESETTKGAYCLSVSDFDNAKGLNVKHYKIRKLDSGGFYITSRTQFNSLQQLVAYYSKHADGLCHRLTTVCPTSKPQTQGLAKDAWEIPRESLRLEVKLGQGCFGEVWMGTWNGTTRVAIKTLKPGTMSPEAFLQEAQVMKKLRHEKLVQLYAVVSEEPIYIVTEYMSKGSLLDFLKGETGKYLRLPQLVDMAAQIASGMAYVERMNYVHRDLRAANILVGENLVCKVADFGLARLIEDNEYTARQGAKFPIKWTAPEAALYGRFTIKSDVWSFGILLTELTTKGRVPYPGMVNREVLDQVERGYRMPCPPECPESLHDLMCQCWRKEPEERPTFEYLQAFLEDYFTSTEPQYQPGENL

[22] = molecular target: Mitogen-activated protein kinase; ERK1/ERK2 (Homo sapiens) (UniProt P27361+P28482); assay: Inhibition of ERK1/2 phosphorylation in human MDA-MB-231 cells at 5 uM after 24 hrs by immunoblot analysis; assay type: cell-based
Chain of Mitogen-activated protein kinase; ERK1/ERK2 (Homo sapiens) (P27361 whole entry, looked up): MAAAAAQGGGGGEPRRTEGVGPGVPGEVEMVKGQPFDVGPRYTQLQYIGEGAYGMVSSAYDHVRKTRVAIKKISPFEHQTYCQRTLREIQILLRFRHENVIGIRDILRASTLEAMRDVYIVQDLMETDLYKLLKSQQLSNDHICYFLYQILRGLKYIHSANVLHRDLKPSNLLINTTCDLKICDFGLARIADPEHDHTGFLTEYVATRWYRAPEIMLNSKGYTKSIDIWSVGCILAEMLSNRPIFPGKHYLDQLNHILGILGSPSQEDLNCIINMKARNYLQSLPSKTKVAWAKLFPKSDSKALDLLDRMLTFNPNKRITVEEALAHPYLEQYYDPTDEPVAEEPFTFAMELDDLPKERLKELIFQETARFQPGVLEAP
Chain of Mitogen-activated protein kinase; ERK1/ERK2 (Homo sapiens) (P28482 whole entry, looked up): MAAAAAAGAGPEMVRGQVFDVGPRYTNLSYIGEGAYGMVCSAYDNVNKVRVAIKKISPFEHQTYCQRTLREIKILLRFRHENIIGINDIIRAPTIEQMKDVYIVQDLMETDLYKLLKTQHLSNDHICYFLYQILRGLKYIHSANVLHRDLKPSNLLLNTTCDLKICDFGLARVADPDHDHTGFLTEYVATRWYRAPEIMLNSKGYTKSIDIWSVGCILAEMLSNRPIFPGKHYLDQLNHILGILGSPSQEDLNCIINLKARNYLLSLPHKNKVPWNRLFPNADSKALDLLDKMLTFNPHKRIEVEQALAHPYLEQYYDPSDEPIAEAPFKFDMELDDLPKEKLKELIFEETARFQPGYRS

[23] = molecular target: Tyrosine-protein kinase JAK2 (Homo sapiens) (UniProt O60674); assay: Inhibition of JAK2 phosphorylation in human MDA-MB-231 cells at 5 uM after 24 hrs by immunoblot analysis; assay type: cell-based
Chain of Tyrosine-protein kinase JAK2 (Homo sapiens) (O60674 whole entry): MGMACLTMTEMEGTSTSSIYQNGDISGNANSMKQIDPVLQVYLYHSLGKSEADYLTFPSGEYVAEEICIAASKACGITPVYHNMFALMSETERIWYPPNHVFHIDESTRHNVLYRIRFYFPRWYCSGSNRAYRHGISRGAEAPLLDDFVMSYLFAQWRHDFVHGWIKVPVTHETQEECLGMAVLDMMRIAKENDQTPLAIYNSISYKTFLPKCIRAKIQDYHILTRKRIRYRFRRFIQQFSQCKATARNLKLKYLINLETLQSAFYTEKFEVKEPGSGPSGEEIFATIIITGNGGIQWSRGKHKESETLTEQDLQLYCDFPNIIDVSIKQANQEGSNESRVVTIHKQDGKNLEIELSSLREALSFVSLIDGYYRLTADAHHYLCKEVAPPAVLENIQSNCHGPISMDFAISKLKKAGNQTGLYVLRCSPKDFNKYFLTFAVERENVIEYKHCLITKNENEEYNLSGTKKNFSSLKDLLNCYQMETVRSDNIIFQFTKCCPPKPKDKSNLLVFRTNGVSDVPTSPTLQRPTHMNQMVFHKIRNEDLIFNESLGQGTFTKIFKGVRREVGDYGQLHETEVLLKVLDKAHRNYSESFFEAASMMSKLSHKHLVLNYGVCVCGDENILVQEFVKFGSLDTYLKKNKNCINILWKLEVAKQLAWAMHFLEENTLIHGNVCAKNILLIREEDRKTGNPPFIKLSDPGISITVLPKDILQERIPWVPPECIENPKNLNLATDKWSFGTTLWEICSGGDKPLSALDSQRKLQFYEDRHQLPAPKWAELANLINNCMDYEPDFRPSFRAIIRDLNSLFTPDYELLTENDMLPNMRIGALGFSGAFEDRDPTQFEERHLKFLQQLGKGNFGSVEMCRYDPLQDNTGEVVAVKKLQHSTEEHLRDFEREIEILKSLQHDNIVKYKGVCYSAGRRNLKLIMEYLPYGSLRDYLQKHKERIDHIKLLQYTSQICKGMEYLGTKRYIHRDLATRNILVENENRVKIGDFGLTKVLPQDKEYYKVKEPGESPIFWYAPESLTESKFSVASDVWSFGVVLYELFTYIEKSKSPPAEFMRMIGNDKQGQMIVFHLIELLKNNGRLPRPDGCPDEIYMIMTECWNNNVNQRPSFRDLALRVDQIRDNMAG

MDA-MB-231 [24] = assay: Anticlonogenic activity against human MDA-MB-231 cells up to 3 uM after 4 hrs by crystal violet staining based assay; assay type: functional, cell-based
Summary of the method: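 Single-cell cultures of MDA-MB-231 cells were treated once and cultured until large colonies were visible. Colonies were then stained with crystal violet, counted and plotted.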

[25] = molecular target: Signal transducer and activator of transcription 3 (Homo sapiens) (UniProt P40763); assay: Inhibition of STAT3 DNA binding activity in human MDA-MB-468 nuclear extract at 5 uM after 24 hrs by electrophoretic mobility shift assay; summary of the method: as §4
MDA-MB-231 [26] = assay: Antimigratory activity against human MDA-MB-231 cells at 8 uM after 22 to […] hrs by inverted fluorescence microscope; assay type: functional, cell-based
Summary of the method: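 Confluent MDA-MB-231 cultures were wounded and treated once with or without 8 μM compound. Migration into the denuded area was followed over 23 h and imaged. Controls received 0.05% DMSO.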

[27] = molecular target: Signal transducer and activator of transcription 3 (Homo sapiens) (UniProt P40763); assay: Inhibition of STAT3 in human MDA-MB-231 cells assessed as reduction in p-STAT3(Y705) level at 10 uM after 1 hr by immunoblot analysis; assay type: cell-based
[28] = molecular target: Signal transducer and activator of transcription 3 (Mus musculus, UniProt P42227); assay: as §2; summary of the method: as §3
Chain of Signal transducer and activator of transcription 3 (P42227 whole entry): as the sequence (P40763 whole entry) above, with E760D counted along it

[29] = Cytotoxicity against human AR7119 cells assessed as decrease in cell viability up to 20 uM after 48 hrs by MTT assay; assay type: cell-based

inhibition [1]: Active | inhibition [2]: Active | inhibition [3]: Active | inhibition [4]: Active | inhibition [5]: Active | inhibition [6]: inactive | p-STAT3(Y705) reduction (qualitative call) [7]: Active | inhibition [8]: Active | inhibition [9]: inactive | inhibition [13]: Active
Compound: C[C@H](C(=O)N(Cc1ccc(C2CCCCC2)cc1)c1ccc(C(=O)O)c(O)c1)N(C)S(=O)(=O)c1c(F)c(F)c(F)c(F)c1F [listing 1 of 2 here]
Activity (Homo sapiens [10]): Active | Activity (Homo sapiens [11]): Active | Activity (Homo sapiens [12]): Active

inhibition [3]: Active | p-STAT3(Y705) reduction (qualitative call) [7]: Active
Compound: C[C@H](C(=O)N(Cc1ccc(C2CCCCC2)cc1)c1ccc(C(=O)O)cc1F)N(C)S(=O)(=O)c1c(F)c(F)c(F)c(F)c1F
Activity (MDA-MB-231 [14]): Active | Activity (MDA-MB-231 [15]): Active | Activity (MCF7): inactive | Activity (MDA-MB-468): Active

inhibition [4]: Active | inhibition [6]: inactive | inhibition [9]: Active
Compound: C[C@@H](C(=O)N(Cc1ccc(C2CCCCC2)cc1)c1ccc(C(=O)O)c(O)c1)N(C)S(=O)(=O)c1c(F)c(F)c(F)c(F)c1F

half-life [16]: ≥ 17 min | solubility [17]: 0.0076 mg/mL (≈ 12.4 µM) | solubility [18]: 0.014 mg/mL (≈ 22.9 µM) | half-life [19]: ≥ 17 min
Compound: CN(CC(=O)N(Cc1ccc(C2CCCCC2)cc1)c1ccc(C(=O)O)cc1)S(=O)(=O)c1c(F)c(F)c(F)c(F)c1F

Papp A→B [20]: 2 nm/s | solubility [17]: 0.123 mg/mL | solubility [18]: 0.117 mg/mL
Compound: O=C([O-])c1ccc(N(Cc2ccc(C3CCOCC3)cc2)C(=O)[C@H]2CCCN2S(=O)(=O)c2c(F)c(F)c(F)c(F)c2F)cc1O.[Na+]

half-life [16]: ≥ 17 min | solubility [17]: 0.0003 mg/mL (≈ 0.48 µM) | solubility [18]: 0.074 mg/mL (≈ 118 µM) | half-life [19]: ≥ 17 min
Compound: CN(CC(=O)N(Cc1ccc(C2CCCCC2)cc1)c1ccc(C(=O)NO)cc1)S(=O)(=O)c1c(F)c(F)c(F)c(F)c1F

inhibition [21]: inactive | inhibition [22]: inactive | inhibition [23]: inactive | inhibition [25]: Active | inhibition [27]: Active
Compound: C[C@H](C(=O)N(Cc1ccc(C2CCCCC2)cc1)c1ccc(C(=O)O)cc1Cl)N(C)S(=O)(=O)c1c(F)c(F)c(F)c(F)c1F
Activity (MDA-MB-231 [14]): Active | Activity (MCF7): inactive | Activity (MDA-MB-231 [24]): Active | Activity (MDA-MB-231 [26]): Active | Activity (MDA-MB-468): Active

inhibition [5]: inactive | inhibition [27]: Active
Compound: Cc1cc(C(=O)O)ccc1N(Cc1ccc(C2CCCCC2)cc1)C(=O)CN(C)S(=O)(=O)c1c(F)c(F)c(F)c(F)c1F
Activity (MDA-MB-231 [14]): Active | Activity (MCF7): inactive | Activity (MDA-MB-231 [24]): Active | Activity (MDA-MB-231 [26]): Active | Activity (MDA-MB-468): Active

Papp A→B [20]: 1 nm/s | half-life [16]: 54 min | half-life [19]: 26 min
Compound: O=C(O)c1ccc(N(Cc2ccc(C3CCCCC3)cc2)C(=O)[C@@H]2CCCN2S(=O)(=O)c2c(F)c(F)c(F)c(F)c2F)c(F)c1

IC50 [28]: 8.6 to 14.4 µM | inhibition [27]: Active
Compound: CN(CC(=O)N(Cc1ccc(C2CCCCC2)cc1)c1ccc(C(=O)O)cc1Cl)S(=O)(=O)c1c(F)c(F)c(F)c(F)c1F
Activity (MDA-MB-231 [14]): Active | Activity (MCF7): inactive | Activity (MDA-MB-231 [24]): Active | Activity (MDA-MB-231 [26]): Active | Activity (MDA-MB-468): Active

Compound: C[C@H](C(=O)N(Cc1ccc(C2CCCCC2)cc1)c1ccc(C(=O)O)c(O)c1)N(C)S(=O)(=O)c1c(F)c(F)c(F)c(F)c1F [listing 2 of 2 here]
Activity [29]: Non-Toxic
